Measurements collected from several papers.
Compare with care: the assays were run in different laboratories. pEC50, pIC50, pKd, pKi: −log10 of the molar value.
ESR1: Estrogen receptor (ESR1, Homo sapiens, UniProt P03372)
Si: Sucrase-isomaltase, intestinal (Si, Rattus norvegicus, UniProt P23739)
ADRA2C: Alpha-2C adrenergic receptor (ADRA2C, Homo sapiens, UniProt P18825)
APLNR: Apelin receptor (APLNR, Homo sapiens, UniProt P35414)
PLK4: Serine/threonine-protein kinase PLK4 (PLK4, Homo sapiens, UniProt O00444)

| SMILES | target | assay | conditions | endpoint | value |
| --- | --- | --- | --- | --- | --- |
| CC(C)(c1ccc(O)cc1)c1ccc(C(C)(C)c2ccc(O)cc2)cc1 | ESR1 | reporter gene, antagonist, luciferase | – | pIC50 | 5.54 |
| CCCCCc1cc(O)c(C/C=C(\C)CCC=C(C)C)c(O)c1 | Si | enzyme activity, inhibitor, absorbance | – | pIC50 | 3.21 |
| C[C@H](CCCOS(=O)(=O)O)[C@H]1CC[C@H]2[C@@H]3CC[C@H]4C[C@@H](O)CC[C@]4(C)[C@H]3CC[C@]12C | cGMP-inhibited 3',5'-cyclic phosphodiesterase 3A (PDE3A, Homo sapiens, UniProt Q14432) | enzyme activity, inhibitor | – | pIC50 | 5.15 |
| CCCCC1CNC2CCc3ccc(OC)cc3C12 (racemic) | ADRA2C | ligand displacement, radioligand | – | pKi | 6.21 |
| CC[C@H](C)[C@H](NC(=O)[C@H](CCCCN)NC(=O)[C@H](CCCCN)NC(=O)[C@H](C)NC(=O)[C@H](C)NC(=O)[C@@H](NC(=O)[C@H](CCCNC(=N)N)NC(=O)[C@H](CCSC)NC(=O)[C@H](CCC(N)=O)NC(=O)[C@H](CCC(=O)O)NC(=O)[C@H](CCCCN)NC(=O)[C@@H](N)CO)[C@@H](C)CC)C(=O)NCC(=O)N[C@@H](CC(C)C)C(=O)N[C@@H](CC(C)C)C(=O)N[C@@H](CCC(=O)O)C(=O)O | APLNR | calcium signal, antagonist, fluorescence | – | pIC50 | 4.69 |
| CC(C)C[C@H](NC(=O)[C@H](CC(C)C)NC(=O)[C@@H]1CCCN1C(=O)[C@H](C)NC(=O)[C@@H](NC(=O)[C@H](C)N)C(C)C)C(=O)N[C@@H](Cc1c[nH]cn1)C(=O)N[C@@H](CO)C(=O)N[C@H](C(=O)O)[C@@H](C)OP(=O)(O)O | PLK4 | binding, MST | pH 8 | pKd | 7.40 |
| CC(C)C[C@@H]1NC(=O)[C@H](CCCNC(=N)N)NC(=O)[C@@H]2CCCN2C(=O)[C@H](CCCNC(=N)N)NC(=O)[C@@H](NC(=O)[C@H](Cc2c[nH]cn2)NC(=O)[C@H](CCCCN)NC(=O)[C@@H]2CSSC[C@H](N)C(=O)N[C@@H](CCCNC(=N)N)C(=O)N3CCC[C@H]3C(=O)N[C@@H](CCCNC(=N)N)C(=O)N[C@@H](CC(C)C)C(=O)N2)CSSC[C@@H](C(=O)O)NC1=O | APLNR | β-arrestin recruitment, antagonist | – | pIC50 | 5.00 |
| CC[C@H](C)[C@H](NC(=O)[C@H](CO)NC(=O)[C@H](Cc1c[nH]cn1)NC(=O)[C@H](Cc1ccccc1)NC(=O)[C@H](CCCCN)NC(=O)[C@H](CCCCN)NC(=O)[C@H](CS)NC(=O)[C@H](CC(C)C)NC(=O)[C@H](CCC(=O)O)NC(=O)[C@@H]1CCCN1C(=O)[C@@H](N)CO)C(=O)N1CCC[C@H]1C(=O)N[C@@H](CC(C)C)C(=O)N[C@@H](Cc1ccccc1)C(=O)N1CCC[C@H]1C(=O)O | APLNR | calcium signal, agonist, fluorescence | – | pEC50 | 6.90 |
| COc1cc2c(cc1OC)CN(CCc1ccc(NC(=O)c3cccc4c(=O)c5cccc(OC)c5[nH]c34)cc1)CC2 | ADRA2C | cell-free assay | – | pKi | 6.82 |
| CC(C)(C)C#Cc1cc(-c2ccnc(N)c2)cc2c(N)n[nH]c12 | Inhibitor of nuclear factor kappa-B kinase subunit beta (IKBKB, Homo sapiens, UniProt O14920) | enzyme activity, inhibitor, FRET | – | pIC50 | 5.34 |
| CC[C@H](C)[C@H](NC(=O)[C@@H](N)CCC(=O)O)C(=O)N[C@@H](C)C(=O)N1CCC[C@H]1C(=O)N[C@H](C(=O)N[C@@H](CC(C)C)C(=O)N[C@@H](Cc1c[nH]cn1)C(=O)N[C@@H](CO)C(=O)N[C@H](C(=O)O)[C@@H](C)OP(=O)(O)O)C(C)C | PLK4 | binding, MST | pH 8 | pKd | 7.64 |
| CCCCCc1cc(O)c2c(c1)OC(C)(CCC=C(C)C)C=C2 (stereo not shown) | Si | enzyme activity, inhibitor, absorbance | – | pIC50 | 3.27 |
| CC(C)C[C@H](NC(=O)[C@H](CCCNC(=N)N)NC(=O)[C@H](CCCNC(=N)N)NC(=O)[C@H](CS)NC(=O)[C@H](CCCNC(=N)N)NC(=O)[C@H](CCC(=O)O)NC(=O)[C@H](CCCNC(=N)N)NC(=O)[C@@H](N)CO)C(=O)N[C@@H](Cc1c[nH]cn1)C(=O)N[C@@H](CO)C(=O)N[C@@H](CC(C)C)C(=O)N1CCC[C@H]1C(=O)N[C@@H](CC(C)C)C(=O)N[C@@H](Cc1ccccc1)C(=O)N1CCC[C@H]1C(=O)O | APLNR | calcium signal, agonist, fluorescence | – | pEC50 | 8.38 |
| Clc1ccc(C(c2ccccc2Cl)C(Cl)(Cl)Cl)cc1 (stereo not shown) | Glucocorticoid receptor (NR3C1, Homo sapiens, UniProt P04150) | ligand displacement | – | pIC50 | 5.57 |
| CC(c1ccccc1)(c1ccc(O)cc1)c1ccc(O)cc1 | ESR1 | reporter gene, antagonist, luciferase | – | pIC50 | 4.68 |
| CC[C@H](C)[C@H](NC(=O)[C@H](CCSC)NC(=O)[C@H](CCC(N)=O)NC(=O)[C@H](CCCNC(=N)N)NC(=O)[C@H](Cc1ccccc1)NC(=O)CN)C(=O)N[C@@H](C)C(=O)N[C@@H](CCCNC(=N)N)C(=O)N[C@@H](C)C(=O)N[C@@H](CCCCN)C(=O)N[C@@H](Cc1ccc(O)cc1)C(=O)N[C@@H](CCC(N)=O)C(=O)NCC(=O)N[C@@H](CC(C)C)C(=O)N[C@@H](CC(C)C)C(=O)N[C@@H](Cc1ccc(O)cc1)C(=O)O | APLNR | calcium signal, agonist, fluorescence | – | pEC50 | 6.21 |
